Experimental data published in ChEMBL document CHEMBL1649186, “Characterization of macrolide efflux pump mef subclasses detected in clinical isolates of Streptococcus pyogenes isolated between 1999 and 2005” (2009).
In brackets after ≈: the same amount, converted by molar mass.

Key:
Type in all cases: functional
[1] = system: Streptococcus pyogenes; assay: Antimicrobial activity against Streptococcus pyogenes clinical isolate expressing mosaic variant of mef gene by broth microdilution method
Summary of the method: (§1)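 Clinical isolates were subcultured from -70°C or 4°C storage onto horse blood agar and grown overnight at 36°C in 5 to 6% CO2. MICs were then measured by CLSI broth microdilution. mef presence was screened by a TaqMan plus/minus assay, and the mef subclass was assigned by sequencing.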

[2] = system: Streptococcus pyogenes; assay: Antimicrobial activity against Streptococcus pyogenes clinical isolate expressing mef(A) gene by broth microdilution method; summary of the method: as §1
[3] = system: Streptococcus pyogenes; assay: Antimicrobial activity against Streptococcus pyogenes clinical isolate expressing mef(E) gene by broth microdilution method; summary of the method: as §1

| SMILES | MIC [1] [µg/mL] | MIC50 [1] [µg/mL] | MIC90 [1] [µg/mL] | MIC [2] [µg/mL] | MIC50 [2] [µg/mL] | MIC90 [2] [µg/mL] | MIC50 [3] [µg/mL] | MIC90 [3] [µg/mL] |
| --- | --- | --- | --- | --- | --- | --- | --- | --- |
| CN(C)[C@@H]1C(O)=C(C(N)=O)C(=O)[C@@]2(O)C(O)=C3C(=O)c4c(O)cccc4[C@@](C)(O)[C@H]3C[C@@H]12 [TETRACYCLINE] | 32 (≈ 72 µM) | 32 (≈ 72 µM) | 32 (≈ 72 µM) | 0.25 (≈ 0.563 µM) | 0.25 (≈ 0.563 µM) | 0.25 (≈ 0.563 µM) | 32 (≈ 72 µM) | 32 (≈ 72 µM) |
| CC[C@H]1OC(=O)[C@H](C)[C@@H](O[C@H]2C[C@@](C)(OC)[C@@H](O)[C@H](C)O2)[C@H](C)[C@@H](O[C@@H]2O[C@H](C)C[C@H](N(C)C)[C@H]2O)[C@](C)(OC)C[C@@H](C)C(=O)[C@H](C)[C@@H](O)[C@]1(C)O [CLARITHROMYCIN] |  | 8 (≈ 10.7 µM) | 8 (≈ 10.7 µM) |  | 8 (≈ 10.7 µM) | 16 (≈ 21.4 µM) | 4 (≈ 5.35 µM) | 8 (≈ 10.7 µM) |
| CCC[C@@H]1C[C@@H](C(=O)N[C@@H]([C@H]2O[C@H](SC)[C@H](O)[C@@H](O)[C@H]2O)[C@H](C)Cl)N(C)C1 [CLINDAMYCIN] |  | 0.06 (≈ 0.141 µM) | 0.06 (≈ 0.141 µM) |  | 0.06 (≈ 0.141 µM) | 0.25 (≈ 0.588 µM) | 0.25 (≈ 0.588 µM) | 0.25 (≈ 0.588 µM) |
| CC[C@H]1OC(=O)[C@H](C)[C@@H](O[C@H]2C[C@@](C)(OC)[C@@H](O)[C@H](C)O2)[C@H](C)[C@@H](O[C@@H]2O[C@H](C)C[C@H](N(C)C)[C@H]2O)[C@](C)(O)C[C@@H](C)CN(C)[C@H](C)[C@@H](O)[C@]1(C)O [AZITHROMYCIN] | 16 (≈ 21.4 µM) | 16 (≈ 21.4 µM) | 32 (≈ 42.7 µM) |  | 8 (≈ 10.7 µM) | 16 (≈ 21.4 µM) | 8 (≈ 10.7 µM) | 16 (≈ 21.4 µM) |
| CC[C@H]1OC(=O)[C@H](C)[C@@H](O[C@H]2C[C@@](C)(OC)[C@@H](O)[C@H](C)O2)[C@H](C)[C@@H](O[C@@H]2O[C@H](C)C[C@H](N(C)C)[C@H]2O)[C@](C)(O)C[C@@H](C)C(=O)[C@H](C)[C@@H](O)[C@]1(C)O [ERYTHROMYCIN] | 8 (≈ 10.9 µM) | 8 (≈ 10.9 µM) | 16 (≈ 21.8 µM) |  | 16 (≈ 21.8 µM) | 16 (≈ 21.8 µM) | 8 (≈ 10.9 µM) | 16 (≈ 21.8 µM) |
